Assay results as given in ChEMBL document CHEMBL2346506, “Cytotoxicity and modulation of cancer-related signaling by (Z)- and (E)-3,4,3',5'-tetramethoxystilbene isolated from Eugenia rigida” (J Nat Prod, 2013).
The source made the active and inactive calls. No cut-off for these calls is given here.

Experiments:
[1] = target: T1, Nitric oxide synthase, inducible (Mus musculus) (UniProt P29477); assay: Inhibition of iNOS in LPS-induced mouse RAW264.7 cells assessed as inhibition of […] up to 33.3 uM measured after 24 hrs; assay type: cell-based
T1 sequence (whole entry): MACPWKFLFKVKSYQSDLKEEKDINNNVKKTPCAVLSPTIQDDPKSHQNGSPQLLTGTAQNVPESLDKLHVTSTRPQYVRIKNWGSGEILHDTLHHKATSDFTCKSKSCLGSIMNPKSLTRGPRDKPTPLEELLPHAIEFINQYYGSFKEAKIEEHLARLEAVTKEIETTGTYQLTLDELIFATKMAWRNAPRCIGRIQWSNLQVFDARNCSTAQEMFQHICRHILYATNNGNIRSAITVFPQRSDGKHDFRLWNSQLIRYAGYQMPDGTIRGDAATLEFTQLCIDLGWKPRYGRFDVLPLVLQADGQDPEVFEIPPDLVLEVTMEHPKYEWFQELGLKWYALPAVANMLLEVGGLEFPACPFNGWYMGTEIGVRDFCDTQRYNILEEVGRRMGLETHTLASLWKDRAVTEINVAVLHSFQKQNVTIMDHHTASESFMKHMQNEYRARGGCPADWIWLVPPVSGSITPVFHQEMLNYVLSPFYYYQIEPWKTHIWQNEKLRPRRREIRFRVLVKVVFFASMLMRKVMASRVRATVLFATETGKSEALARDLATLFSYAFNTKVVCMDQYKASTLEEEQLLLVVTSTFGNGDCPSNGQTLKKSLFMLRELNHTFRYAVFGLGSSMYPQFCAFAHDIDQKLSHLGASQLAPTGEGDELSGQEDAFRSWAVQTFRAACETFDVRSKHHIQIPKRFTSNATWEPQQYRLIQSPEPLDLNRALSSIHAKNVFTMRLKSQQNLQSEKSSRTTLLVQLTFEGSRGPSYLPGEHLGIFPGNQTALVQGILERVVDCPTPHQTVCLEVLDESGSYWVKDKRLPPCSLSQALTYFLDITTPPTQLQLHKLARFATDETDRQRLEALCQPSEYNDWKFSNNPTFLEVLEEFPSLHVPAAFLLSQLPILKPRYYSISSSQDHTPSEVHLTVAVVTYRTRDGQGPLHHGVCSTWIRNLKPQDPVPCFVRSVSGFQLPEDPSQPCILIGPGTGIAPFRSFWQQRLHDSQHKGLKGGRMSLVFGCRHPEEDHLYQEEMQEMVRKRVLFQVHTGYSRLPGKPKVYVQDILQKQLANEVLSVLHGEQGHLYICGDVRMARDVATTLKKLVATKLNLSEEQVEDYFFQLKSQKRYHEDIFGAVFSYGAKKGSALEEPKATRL
How it was run: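 RAW 264.7 macrophages seeded at 50 000 per well and grown 24 h. Compound added 30 min before LPS (5 μg/mL), then cells incubated a further 24 h. Nitrite in the supernatant measured with Griess reagent relative to vehicle control. Parthenolide served as positive control; cytotoxicity checked in parallel.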

HL-60 [2] = assay: Inhibition of PMA induced ROS generation in human HL60 cells assessed as inhibition of ROA mediated oxidation of DCFH; assay type: functional, cell-based
How it was run: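 HL-60 cells (0.8 × 10⁶/mL) in RPMI-1640 with 10% FBS were pretreated 30 min with compound (0.4–100 μM). PMA (100 ng/mL) was then added for 30 min, followed by DCFH-DA (5 μg/mL) for 15 min. DCF fluorescence read at Ex 485 / Em 530 nm and compared with vehicle control. Trolox served as positive control.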

[3] = Inhibition of Hedgehog signaling pathway in human HeLa cells assessed as inhibition of PMA induced luciferase at 100 uM treated 30 mins before induction; assay type: cell-based
How it was run: (§1)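 Reporter assay in cells transfected with pathway luciferase plasmids. Cells plated at 0.015 × 10⁶ per well in 10% FBS, switched after 24 h to DMEM with 1% FBS, then transfected. 24 h after transfection, compound (final 40, 60, 80 or 100 μM) was added, followed 30 min later by inducer (IL-6, TGF-β, wnt3a or PMA). Luciferase was read 4 or 6 h after induction (6 h for Notch, Wnt, Hedgehog). Value is the IC50 or the lowest concentration giving maximal 50–60% inhibition; two independent experiments.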

[4] = Inhibition of Wnt signaling pathway in human HeLa cells assessed as measured as lowest concentration required 50 to 60 % inhibition of Wnt3a induced luciferase treated 30 mins before induction; assay type: cell-based; how it was run: as §1
[5] = Inhibition of Wnt signaling pathway in human HeLa cells assessed as inhibition of Wnt3a induced luciferase treated 30 mins before induction; assay type: cell-based; how it was run: as §1
[6] = target: Forkhead box protein O1 (Homo sapiens) (UniProt Q12778); assay: Inhibition of FoxO signaling pathway in human HeLa cells assessed as inhibition of luciferase at 100 uM […]; assay type: cell-based
Sequence of Forkhead box protein O1 (Homo sapiens) (Q12778 whole entry): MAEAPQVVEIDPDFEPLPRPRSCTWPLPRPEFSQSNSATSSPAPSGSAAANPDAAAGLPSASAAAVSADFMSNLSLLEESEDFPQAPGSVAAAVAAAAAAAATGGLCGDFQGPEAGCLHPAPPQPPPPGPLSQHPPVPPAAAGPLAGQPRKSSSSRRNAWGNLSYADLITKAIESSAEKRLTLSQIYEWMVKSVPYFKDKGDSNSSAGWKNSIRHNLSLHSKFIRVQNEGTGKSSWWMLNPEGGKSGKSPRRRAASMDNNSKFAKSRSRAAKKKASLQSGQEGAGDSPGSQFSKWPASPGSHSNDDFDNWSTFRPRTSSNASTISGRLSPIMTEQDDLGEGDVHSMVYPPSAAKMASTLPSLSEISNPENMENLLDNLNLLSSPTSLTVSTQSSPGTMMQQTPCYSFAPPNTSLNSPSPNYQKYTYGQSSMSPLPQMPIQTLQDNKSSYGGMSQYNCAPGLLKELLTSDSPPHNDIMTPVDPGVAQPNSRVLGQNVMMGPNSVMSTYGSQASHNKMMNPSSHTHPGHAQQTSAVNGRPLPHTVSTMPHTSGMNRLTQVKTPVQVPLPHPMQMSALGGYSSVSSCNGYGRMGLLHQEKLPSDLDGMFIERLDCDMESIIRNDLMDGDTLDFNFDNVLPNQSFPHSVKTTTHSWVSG

[7] = Inhibition of Notch signaling pathway in human HeLa cells assessed as inhibition of PMA induced luciferase at 100 uM treated 30 mins before induction; assay type: cell-based; how it was run: as §1
[8] = Inhibition of Ets signaling pathway in human HeLa cells assessed as inhibition of PMA induced luciferase at 100 uM treated 30 mins before induction; assay type: cell-based; how it was run: as §1
[9] = target: Myc proto-oncogene protein (Homo sapiens) (UniProt P01106); assay: Inhibition of Myc signaling pathway in human HeLa cells assessed as inhibition of PMA induced luciferase at 100 uM treated 30 mins before induction; assay type: cell-based; how it was run: as §1
Sequence of Myc proto-oncogene protein (Homo sapiens) (P01106 whole entry): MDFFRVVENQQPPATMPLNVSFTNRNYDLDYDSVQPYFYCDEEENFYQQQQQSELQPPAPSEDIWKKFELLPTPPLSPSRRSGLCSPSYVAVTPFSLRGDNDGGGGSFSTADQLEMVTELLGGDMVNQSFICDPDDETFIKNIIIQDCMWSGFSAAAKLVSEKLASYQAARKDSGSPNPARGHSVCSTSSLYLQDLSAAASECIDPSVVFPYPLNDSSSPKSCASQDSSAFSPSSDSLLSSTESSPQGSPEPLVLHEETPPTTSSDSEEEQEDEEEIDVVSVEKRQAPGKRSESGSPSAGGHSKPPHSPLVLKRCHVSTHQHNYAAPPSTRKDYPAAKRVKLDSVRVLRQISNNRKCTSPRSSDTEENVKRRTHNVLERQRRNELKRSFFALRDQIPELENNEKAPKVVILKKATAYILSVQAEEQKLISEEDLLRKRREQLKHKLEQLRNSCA

[10] = Inhibition of E2F signaling pathway in human HeLa cells assessed as inhibition of PMA induced luciferase at 100 uM treated 30 mins before induction; assay type: cell-based; how it was run: as §1
[11] = Inhibition of NFkappaB signaling pathway in human HeLa cells assessed as inhibition of PMA induced luciferase at 100 uM treated 30 mins before induction; assay type: cell-based; how it was run: as §1
[12] = Inhibition of NFkappaB signaling pathway in human HeLa cells assessed as inhibition of PMA induced luciferase treated 30 mins before induction; assay type: cell-based; how it was run: as §1
[13] = Inhibition of AP1 signaling pathway in human HeLa cells assessed as measured as lowest concentration required 50 to 60 % inhibition of PMA induced luciferase treated 30 mins before induction; assay type: cell-based; how it was run: as §1
[14] = Inhibition of AP1 signaling pathway in human HeLa cells assessed as inhibition of PMA induced luciferase treated 30 mins before induction; assay type: cell-based; how it was run: as §1
HeLa [15] = assay: Inhibition of smad3/4 signaling pathway in human HeLa cells assessed as measured as lowest concentration required 50 to 60 % inhibition of TGF-beta induced luciferase treated 30 mins before induction; assay type: functional; how it was run: as §1
HeLa [16] = assay: Inhibition of Stat3 signaling pathway in human HeLa cells assessed as inhibition of IL-6 induced luciferase at 100 uM treated 30 mins before induction; assay type: functional; how it was run: as §1
HeLa [17] = assay: Inhibition of smad3/4 signaling pathway in human HeLa cells assessed as inhibition of TGF-beta induced luciferase treated 30 mins before induction; assay type: functional, cell-based; how it was run: as §1
Vero = assay: Cytotoxicity against african green monkey Vero cells assessed as growth inhibition measured at 100 uM after 48 hrs by […] assay; assay type: cell-based; conditions: chlorocebus sabaeus
LLC-PK1 = assay: Cytotoxicity against pig LLC-PK1 cells assessed as growth inhibition measured at 100 uM after 48 hrs by […] assay; assay type: cell-based, Sus scrofa; conditions: llc-pk1, 48 h
SK-OV-3 = assay: Cytotoxicity against human SKOV3 cells assessed as growth inhibition measured at 100 uM after 48 hrs by […] assay; assay type: functional, cell-based
HL-60 [18] = assay: Cytotoxicity against human HL60 cells assessed as growth inhibition measured after 48 hrs by XTT assay; assay type: functional, cell-based; conditions: HL-60, 48 h
HeLa [19] = assay: Cytotoxicity against human HeLa cells assessed as growth inhibition measured after 48 hrs by Neutral Red dye assay
SK-MEL = assay: Cytotoxicity against human SK-MEL cells assessed as growth inhibition measured after 48 hrs by Neutral Red dye assay
KB = assay: Cytotoxicity against human KB cells assessed as growth inhibition measured at 100 uM after 48 hrs by Neutral Red dye assay
BT-549 = assay: Cytotoxicity against human BT549 cells assessed as growth inhibition measured at 100 uM after 48 hrs by Neutral Red dye assay

COc1cc(/C=C/c2ccc(OC)c(OC)c2)cc(OC)c1 [(E)-3,4,3',5'-TETRAMETHOXYSTILBENE]
inhibition [1]: inactive
IC50 (HL-60 [2]): 33.3 µM
inhibition [3]: < 40%
MED [4]: 80 µM
IC50 [5]: 80 µM
inhibition [6]: < 40%
inhibition [7]: < 40%
inhibition [8]: < 40%
inhibition [9]: < 40%
inhibition [10]: < 40%
inhibition [11]: < 40%
IC50 [12]: 90 µM
MED [13]: 100 µM
IC50 [14]: 80 µM
MED (HeLa [15]): 77 µM
inhibition at 100 µM (HeLa [16]): < 40%
IC50 (HeLa [17]): 100 µM
growth inhibition (GI) (Vero): Not Active
growth inhibition (GI) (LLC-PK1): Not Active
growth inhibition (GI) (SK-OV-3): inactive
IC50 (HL-60 [18]): 33.3 µM
IC50 (HeLa [19]): 8 µM
IC50 (SK-MEL): 60 µM
growth inhibition (GI) (KB): inactive
growth inhibition (GI) (BT-549): inactive
